Experimental findings from ChEMBL document CHEMBL1148446, “New analogues of amonafide and elinafide, containing aromatic heterocycles: synthesis, antitumor activity, molecular modeling, and DNA binding properties” (J Med Chem, 2004) are described below.

The subject of one assay is Mus musculus. The experiment in a line: In vivo antitumor activity in mice infected with HT-29 cells. Format: functional. In outline: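 HT-29 xenografts: 10⁶ cells/0.1 mL DMEM injected sc into the back of athymic nu/nu mice. At ~0.1 cm³ tumors, randomized to 4 control and 4 treated. Dosing 5 mg/kg ip in sterile 0.9% NaCl, daily for 4 days then 10 days off (14-day cycles), up to 60 days; controls given vehicle. Tumors measured 1–2×/week; V = (Dd²)/2.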

In a further assay the test system is HeLa. The experiment in a line: In vitro cytotoxicity against human cervical carcinoma (HeLa) cell line. Format: functional, cell-based. In outline:
(§1)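 MTT assay on log-phase cells kept at 37 °C, 5% CO2. Seeded at 2.5 × 10³ cells/well; compound added 24 h later as serial PBS dilutions of a 1 × 10⁻⁵ M DMSO stock. Exposure 72 h, then MTT (1 mg/mL in PBS) for 4 h, DMSO solubilization, absorbance at 570 nm. PBS negative control, doxorubicin positive control. At least three experiments; IC50 = concentration reducing growth to 50% of control.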

Another assay concerns PC-3. The experiment in a line: In vitro cytotoxicity against human prostate carcinoma (PC-3) cell line. Format: functional, cell-based. The gist of the method: as §1
Another assay has as its system HT-29. The experiment in a line: In vitro cytotoxicity against human colon carcinoma (HT-29) cell line. Format: functional, cell-based. In outline:
as §1

As a reminder, the IC50 is the concentration that gives 50% inhibition. A high value points to a need for much substance.

In the case of `O=C1c2cccc3c2c(cc2ccoc23)C(=O)N1CCNCCCNCCN1C(=O)c2cccc3c2c(cc2ccoc23)C1=O`, the Reduction in the assay on Mus musculus was around 80%. Further, the IC50 with HeLa came out at 44 nM; in the assay on PC-3 it was 500 nM; in the assay on HT-29 it was 6.8 nM.
In the case of `CN(CCCN(C)CCN1C(=O)c2cccc3c2c(cc2sccc23)C1=O)CCN1C(=O)c2cccc3c2c(cc2sccc23)C1=O`, the values for the IC50 with HeLa, with PC-3 and with HT-29 were 210 nM, 1420 nM and 270 nM, respectively.
With `CN(C)CCN1C(=O)c2cccc3c2c(cc2occc23)C1=O`, the IC50 in the assay on HeLa is 140 nM; with PC-3, 164 nM; in the assay with HT-29, 550 nM.
Taken in the same sequence, the figures for `CN(C)CCN1C(=O)c2cccc3c2c(cc2sccc23)C1=O` were 800 nM, 3500 nM and 1150 nM.
As to `O=C1c2cccc3c2c(cc2sccc23)C(=O)N1CCNCCCNCCN1C(=O)c2cccc3c2c(cc2sccc23)C1=O`, the IC50 amounted to 160 nM in the assay on HeLa, 930 nM in the assay with PC-3 and 47 nM in the assay with HT-29.
Take `O=C1c2cccc3c2c(cc2occc23)C(=O)N1CCNCCCNCCN1C(=O)c2cccc3c2c(cc2occc23)C1=O`: the IC50 in the assay with HeLa was 730 nM; in the assay with PC-3 it was above 100000 nM; in the assay with HT-29, 370 nM.
Taken in the same sequence, the figures for `CN(C)CCN1C(=O)c2cccc3c2c(cc2ccsc23)C1=O` were 860 nM, 1190 nM and 750 nM.
Taken in the same sequence, the figures for `CN(CCCN(C)CCN1C(=O)c2cccc3c2c(cc2ccoc23)C1=O)CCN1C(=O)c2cccc3c2c(cc2ccoc23)C1=O` were 2580 nM, 12600 nM and 710 nM.
Taken in the same sequence, the figures for `CN(C)CCN1C(=O)c2cccc3c2c(cc2ccoc23)C1=O` were 4300 nM, 5580 nM and 2690 nM.
For `O=C1c2cccc3c2c(cc2ccsc23)C(=O)N1CCNCCCNCCN1C(=O)c2cccc3c2c(cc2ccsc23)C1=O`, the IC50 was 1040 nM in the assay with HeLa, 400 nM in the assay on PC-3 and 1940 nM in the assay with HT-29.
Turning to `CN(CCCN(C)CCN1C(=O)c2cccc3c2c(cc2ccsc23)C1=O)CCN1C(=O)c2cccc3c2c(cc2ccsc23)C1=O`, the IC50 amounted to 570 nM in the assay with HeLa, 2500 nM in the assay on PC-3 and 390 nM in the assay on HT-29.
